{"data": "Experimental data of several laboratories", "target": "Muscle, skeletal receptor tyrosine-protein kinase (MUSK, Homo sapiens, UniProt O15146)", "Residues used in one study (O15146 24-869)": "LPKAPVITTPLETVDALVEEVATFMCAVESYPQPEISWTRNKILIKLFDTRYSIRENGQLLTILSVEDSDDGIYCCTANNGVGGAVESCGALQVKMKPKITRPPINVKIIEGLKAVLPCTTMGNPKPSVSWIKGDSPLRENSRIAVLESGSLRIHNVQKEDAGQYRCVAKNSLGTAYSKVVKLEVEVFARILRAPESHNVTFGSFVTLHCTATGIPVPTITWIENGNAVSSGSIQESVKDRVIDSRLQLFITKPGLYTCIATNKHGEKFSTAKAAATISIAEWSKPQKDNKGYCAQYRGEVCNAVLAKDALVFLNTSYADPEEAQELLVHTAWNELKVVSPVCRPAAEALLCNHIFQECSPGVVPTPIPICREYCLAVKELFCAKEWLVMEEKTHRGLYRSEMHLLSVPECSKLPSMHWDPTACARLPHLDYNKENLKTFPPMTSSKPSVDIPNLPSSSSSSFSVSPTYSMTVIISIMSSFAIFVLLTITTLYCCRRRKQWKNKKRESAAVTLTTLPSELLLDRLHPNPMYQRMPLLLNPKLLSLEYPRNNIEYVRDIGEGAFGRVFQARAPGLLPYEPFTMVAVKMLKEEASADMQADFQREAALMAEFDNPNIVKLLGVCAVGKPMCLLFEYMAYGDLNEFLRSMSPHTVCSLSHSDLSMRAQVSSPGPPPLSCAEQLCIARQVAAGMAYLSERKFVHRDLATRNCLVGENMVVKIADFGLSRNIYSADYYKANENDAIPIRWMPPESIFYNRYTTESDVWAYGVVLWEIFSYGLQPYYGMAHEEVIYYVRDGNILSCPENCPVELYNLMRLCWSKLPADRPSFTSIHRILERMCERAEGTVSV", "note": "Protocols differ between the studies behind these lines."}
{"SMILES": "O=C(NCC1CCOCC1)c1n[nH]cc1NC(=O)c1c(F)cccc1F", "read-out": "binding", "technique": "competition with immobilised ligand", "concentration": "1 µM", "remaining binding [%]": 88}
{"SMILES": "CCC(=O)N[C@H]1CC[C@@H](C(=O)N(C)c2ccc(-c3nc4ccccc4o3)cc2)C1", "read-out": "cell-free assay", "technique": "competition with immobilised ligand", "concentration": "1 µM", "remaining binding [%]": 100}
{"SMILES": "O=C(c1ccc(Nc2ncc(Cl)c(-c3cc4ccccc4s3)n2)cc1)N1CCC(N2CCCC2)CC1", "read-out": "binding", "technique": "competition with immobilised ligand", "concentration": "1 µM", "remaining binding [%]": 24}
{"SMILES": "C=CC(=O)N1CCC(C(=O)NCC(=O)N2CCN(c3nc(-c4cnc(N)nc4C(F)F)nc(N4CCOCC4)n3)CC2)CC1", "read-out": "binding", "technique": "competition with immobilised ligand", "concentration": "1 µM", "remaining binding [%]": 79}
{"SMILES": "O=C(NCCCN1CCOCC1)c1ccc(Nc2nccc(-c3cc4ccccc4s3)n2)cc1", "read-out": "binding", "technique": "competition with immobilised ligand", "concentration": "1 µM", "remaining binding [%]": 77}
{"SMILES": "c1cnn2ncc(-c3ccnc(N4CCC45COC5)n3)c2c1", "read-out": "binding", "concentration": "1 µM", "remaining binding [%]": 80}
{"SMILES": "COc1cnc(Nc2cccc(S(N)(=O)=O)c2)nc1N1CCN(c2ccccc2)CC1", "read-out": "binding", "technique": "competition with immobilised ligand", "concentration": "1 µM", "remaining binding [%]": 97}
{"SMILES": "N[C@@H]1CCN(c2nccc(-c3cnn4ncccc34)n2)C1", "read-out": "binding", "concentration": "1 µM", "remaining binding [%]": 100}
{"SMILES": "CN([C@@H]1CCc2c(CC(=O)O)c3cc(S(C)(=O)=O)ccc3n2C1)S(=O)(=O)c1ccc(F)cc1", "read-out": "cell-free assay", "technique": "competition with immobilised ligand", "concentration": "1 µM", "remaining binding [%]": 100}
{"SMILES": "C[C@@H](c1ccc(-n2cnc3c(N)ncnc32)cc1)N1CCc2nn(C)c(Cc3ccccc3)c2C1=O", "read-out": "binding", "technique": "competition with immobilised ligand", "concentration": "0.1 µM", "remaining binding [%]": 68}
{"SMILES": "CO[C@@H](C)c1c(Nc2ccc([C@@H](N(C)C(=O)C3CCS(=O)(=O)CC3)C(F)(F)F)cc2)cnc2cc(Cl)nn12", "read-out": "cell-free assay", "technique": "competition with immobilised ligand", "concentration": "1 µM", "remaining binding [%]": 88}
{"SMILES": "CN(C)c1nccc(-c2cnn3ncccc23)n1", "read-out": "binding", "concentration": "1 µM", "remaining binding [%]": 92}
{"SMILES": "O=C(c1ccc(Nc2ncc(Cl)c(-c3ccc(Cl)s3)n2)cc1)N1CCC(N2CCCC2)CC1", "read-out": "binding", "technique": "competition with immobilised ligand", "concentration": "1 µM", "remaining binding [%]": 57}
{"SMILES": "c1cncc(-c2cccc(Nc3nccc(NC4CCCCC4)n3)c2)c1", "read-out": "binding", "technique": "competition with immobilised ligand", "concentration": "10 µM", "remaining binding [%]": 86}
{"SMILES": "CN(C)c1ncc(F)c(-c2cnn3ncccc23)n1", "read-out": "binding", "concentration": "1 µM", "remaining binding [%]": 100}
{"SMILES": "CC(=O)c1c(NS(C)(=O)=O)c2cc(-c3ccc(Cl)cc3)c(-c3ccc(Cl)cc3Cl)nc2n(C)c1=O", "read-out": "cell-free assay", "technique": "competition with immobilised ligand", "concentration": "1 µM", "remaining binding [%]": 99}
{"SMILES": "CC1CCCN1c1nccc(-c2cnn3ncccc23)n1 (stereo not shown)", "read-out": "binding", "concentration": "1 µM", "remaining binding [%]": 100}
{"SMILES": "CNC(=O)[C@@H]1CC[C@@H](n2c(-c3ccc4cnccc4c3)nc3ccc(C(=O)NCc4cccc(C(N)=O)c4)cc32)C1", "read-out": "binding", "technique": "competition with immobilised ligand", "concentration": "1 µM", "remaining binding [%]": 90}
{"SMILES": "CN(CCCC(F)(F)F)c1nccc(-c2cnn3ncccc23)n1", "read-out": "binding", "concentration": "1 µM", "remaining binding [%]": 100}
{"SMILES": "O=C1CCc2cc(Nc3cc(OC4CCOCC4)c([N+](=O)[O-])cc3Cl)ccc2N1", "read-out": "cell-free assay", "technique": "competition with immobilised ligand", "concentration": "1 µM", "remaining binding [%]": 100}
{"SMILES": "C[C@H]1CCN(c2nccc(-c3cnn4ncccc34)n2)C1", "read-out": "binding", "concentration": "1 µM", "remaining binding [%]": 80}
{"SMILES": "CCS(=O)(=O)c1cc2cc(C[C@](O)(CC(C)(C)c3ccc(F)cc3C(N)=O)C(F)(F)F)[nH]c2cn1", "read-out": "cell-free assay", "technique": "competition with immobilised ligand", "concentration": "1 µM", "remaining binding [%]": 94}
